Source: publication PMC3478735 (ACS Nano, 2012)

How the values were obtained:
[1] = test system: HeLa cells; test: Endosomal escape, codelivery of Calcein, fluorescence microscopy; format: cell-based, human
Outline: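 HeLa cells plated 48 h ahead to ≥70% confluence. Calcein 0.25 mM added alone or with nanocomplexes (100 nM siRNA) in DMEM + 10% bovine serum, 1 h, 37 °C. Cells washed three times in PBS and imaged live (FITC filter). Cells with diffuse cytoplasmic fluorescence counted in ≥8 random fields, normalised to total cells (500–800 per carrier per experiment), reported as mean % per field.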

[2] = test system: HeLa cells; test: Uptake of myr-TP-LyP-1 nanocomplexes in the presence of endocytosis inhibitors; format: cell-based, human; conditions: inhibitor 1 h at 37 °C, then nanocomplexes (2 μM peptide, 100 nM siRNA) 1 h, flow cytometry
Outline: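 HeLa cells at ~70% confluence. Small-molecule inhibitors applied 1 h at 37 °C. Then nanocomplexes of labelled peptide (2 μM) with GFP siRNA (100 nM) added for a further 1 h at 37 °C. Cells washed three times with cold PBS, trypsinised, and uptake read by flow cytometry.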

| Compound | endosomal escape [1] | uptake of myr-TP-LyP-1 nanocomplexes in the presence of the inhibitor [2] |
| --- | --- | --- |
| C[C@@H](O)[C@@H]1NC(=O)[C@H](CCCNC(=N)N)NC(=O)[C@H](CCCCN)NC(=O)[C@H](CC(N)=O)NC(=O)CNC(=O)[C@@H](N)CSSC[C@@H](C(=O)O)NC(=O)CNC(=O)[C@H](CCCNC(=N)N)NC1=O [LyP-1] | little or no endosomal escape | – |
| CCCCCCCCCC(=O)NC(CN1CCOCC1)C(O)c1ccccc1 (stereo not shown) [PDMP] | – | significantly decreased |
| N=C(N)NC(=O)c1nc(Cl)c(N)nc1N [amiloride] | – | significantly decreased |
| OCC1OC(O)CC(O)C1O (stereo not shown) [deoxyglucose] | – | significantly decreased |
